Experiment [1] addresses T1, Chromodomain Y-like protein (Mus musculus) (UniProt Q9WTK2).
T1 sequence (whole entry): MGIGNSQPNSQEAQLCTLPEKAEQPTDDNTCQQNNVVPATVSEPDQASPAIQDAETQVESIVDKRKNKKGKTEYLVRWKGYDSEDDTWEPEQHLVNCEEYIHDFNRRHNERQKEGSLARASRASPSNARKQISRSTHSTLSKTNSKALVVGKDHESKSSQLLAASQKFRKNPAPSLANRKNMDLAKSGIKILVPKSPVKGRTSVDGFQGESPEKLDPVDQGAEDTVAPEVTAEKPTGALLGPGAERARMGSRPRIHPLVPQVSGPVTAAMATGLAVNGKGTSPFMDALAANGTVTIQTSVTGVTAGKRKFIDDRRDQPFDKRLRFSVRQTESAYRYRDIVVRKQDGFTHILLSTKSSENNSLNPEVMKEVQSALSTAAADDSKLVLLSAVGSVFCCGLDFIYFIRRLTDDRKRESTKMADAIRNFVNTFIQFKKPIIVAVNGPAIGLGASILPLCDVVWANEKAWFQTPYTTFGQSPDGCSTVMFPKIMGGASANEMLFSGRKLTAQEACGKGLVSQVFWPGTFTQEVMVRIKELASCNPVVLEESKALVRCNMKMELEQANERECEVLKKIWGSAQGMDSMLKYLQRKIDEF
Put plainly: Inhibition of CDYL in C57BL/6 mouse cortical neurons as increase in VGF mRNA expression at 150 uM incubated for 24 hrs by RT-qPCR analysis. An outline of the steps: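 Mouse cortical or hippocampal neurons, dissociated with trypsin and kept in Neurobasal/B27, treated with 150 µM compound for 24 h. mRNA measured by SYBR green RT-qPCR with the 2^-ΔΔCt method, GAPDH as reference, relative to DMSO. Mean ± S.E.M. of triplicate experiments, Student's t-test.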
For orientation: Real-time PCR tracks product formation cycle by cycle.

Experiment [2] deals with T1, Chromodomain Y-like protein (Mus musculus). The experiment can be described thus: Inhibition of CDYL in C57BL/6 mouse cortical neurons assessed as induction of dendritic branching at 150 uM incubated for 24 hrs by DAPI staining confocal microscopic method. An outline of the steps: (§1)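 Mouse hippocampal or cortical neurons on poly-D-lysine given 150 µM compound or DMSO at DIV 5 for 24 h, then fixed in 4% PFA. Stained for MAP2 with DAPI nuclei and imaged by confocal microscopy. Dendrite crossings counted by Sholl analysis at 10 µm intervals. Mean ± S.E.M. of triplicates, Student's t-test.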

In experiment [3] the target is T2, Chromodomain Y-like protein (Homo sapiens) (UniProt Q9Y232).
T2 sequence (whole entry): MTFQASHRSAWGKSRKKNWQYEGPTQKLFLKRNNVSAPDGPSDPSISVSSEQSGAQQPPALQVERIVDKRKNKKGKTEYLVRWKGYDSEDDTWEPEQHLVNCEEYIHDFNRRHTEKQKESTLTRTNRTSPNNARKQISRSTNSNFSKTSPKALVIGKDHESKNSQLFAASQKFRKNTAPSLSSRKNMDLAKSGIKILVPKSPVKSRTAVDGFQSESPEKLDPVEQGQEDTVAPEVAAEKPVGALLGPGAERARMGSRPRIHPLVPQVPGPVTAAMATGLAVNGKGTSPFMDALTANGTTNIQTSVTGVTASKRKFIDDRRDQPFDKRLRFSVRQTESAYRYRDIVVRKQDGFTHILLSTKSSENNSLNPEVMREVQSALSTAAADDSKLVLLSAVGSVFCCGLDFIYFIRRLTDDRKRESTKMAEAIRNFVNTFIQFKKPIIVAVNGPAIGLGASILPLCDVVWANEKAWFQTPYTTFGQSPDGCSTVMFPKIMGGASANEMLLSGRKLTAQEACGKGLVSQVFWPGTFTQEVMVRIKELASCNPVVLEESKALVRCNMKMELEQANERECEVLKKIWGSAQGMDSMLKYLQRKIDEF
Put plainly: Inhibition of CDYL in human HEK293T cells assessed as increase in MYT1 mRNA expression at 50 to 200 uM incubated for 24 hrs by RT-qPCR analysis. The experiment is classed as cell-based. An outline of the steps: (§2)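 SH-SY5Y or HEK-293T cells grown in DMEM with 10% FBS and treated with compound for 24 h. mRNA quantified by SYBR green RT-qPCR after DNase treatment, 2^-ΔΔCt method with GAPDH as reference, relative to DMSO. Mean ± S.E.M. of triplicate experiments, Student's t-test.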

Experiment [4] concerns the target T2, Chromodomain Y-like protein (Homo sapiens). Put plainly: Binding affinity to CDYL in human SH-SY5Y cells assessed as increase in protein thermal stability at 150 uM incubated for 10 mins at room temperature followed by exposure to 40 to 67 degC for 4 mins followed by cooling for 3 mins at room temperature by CETSA. The class given is cell-based. An outline of the steps:
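SH-SY5Y cells freeze-thawed three times in liquid nitrogen, lysate diluted with PBS, given 150 µM compound or DMSO for 10 min at room temperature. Aliquots heated at 40–67 °C for 4 min, cooled 3 min, spun at 13,000 g for 10 min at 4 °C. CDYL in the supernatant read by SDS-PAGE and Western blot, bands quantified by densitometry.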

Experiment [5] has the same target. Put plainly: Inhibition of CDYL in human SH-SY5Y cells assessed as increase in BDNF mRNA expression incubated for 24 hrs by RT-qPCR analysis. The class given is cell-based. An outline of the steps: as §2
Experiment [6] concerns SH-SY5Y. The experiment can be described thus: Effect on enrichment of H3K27me3 at HOXA3 promoter site in human SH-SY5Y cells at 150 uM incubated for 24 hrs by ChIP-qPCR analysis. The class given is functional, cell-based. An outline of the steps: (§3)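 About 1×10^7 SH-SY5Y cells given 150 µM compound or DMSO for 24 h, fixed in 1% formaldehyde for 10 min. Chromatin immunoprecipitated overnight-style (12 h, 4 °C) with CDYL or H3K27me3 antibody, captured on Protein A/G beads, washed, decrosslinked at 65 °C. Promoter DNA quantified by qPCR, mean ± S.E.M. of triplicate experiments, Student's t-test.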

Experiment [7] has as its target T2, Chromodomain Y-like protein (Homo sapiens). The experiment can be described thus: Binding affinity to CDYL in human SH-SY5Y cells assessed as reduction in protein degradation incubated for 4 mins at 55 degC for 4 mins by CETSA. The experiment is classed as cell-based. An outline of the steps: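 Lysates of SH-SY5Y cells, freeze-thawed three times, incubated with compound at 0–500 µM at 55 °C for 4 min. Supernatant isolated by centrifugation and CDYL read by immunoblot with densitometry.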

The target is the same in experiment [8]. The experiment can be described thus: Inhibition of CDYL in human SH-SY5Y cells assessed as decrease in enrichment of H3K27me3 at VGF promoter site at 150 uM incubated for 24 hrs by ChIP-qPCR analysis. The class given is cell-based. In short, it runs like this: as §3
For experiment [9] the target is unchanged. Put plainly: Inhibition of CDYL in human HEK293T cells assessed as increase in BDNF mRNA expression at 50 to 200 uM incubated for 24 hrs by RT-qPCR analysis. The experiment is classed as cell-based. An outline of the steps: as §2
The target is the same in experiment [10]. The experiment can be described thus: Inhibition of CDYL in human SH-SY5Y cells assessed as increase in MYT1 mRNA expression incubated for 24 hrs by RT-qPCR analysis. The class given is cell-based. An outline of the steps: as §2
In experiment [11] the target is T1, Chromodomain Y-like protein (Mus musculus). The experiment can be described thus: Inhibition of CDYL in C57BL/6 mouse hippocampal neurons assessed as induction of dendritic branching at 150 uM incubated for 24 hrs by DAPI staining confocal microscopic method. An outline of the steps:
as §1

Our source for the Activity and inhibition values is ChEMBL document CHEMBL4359913, “Identification and characterization of benzo[d]oxazol-2(3H)-one derivatives as the first potent and selective small-molecule inhibitors of chromodomain protein CDYL” (Eur J Med Chem, 2019).

Active and inactive are the calls of the source. The rule behind the calls is not given here.

Turning to `O=C(Cn1c(=O)oc2ccccc21)N1CCC(N2CCCC2)CC1`, the result in [1], in [2], in experiment [3], in experiment [4], in [9] and in experiment [11] was Active. Also, the Activity entry in [5] and in experiment [10] was “Dose-dependent effect” throughout. Further, the outcome in experiment [6] was inactive. In addition, in [7], the inhibition result is “Dose-dependent effect”. In addition, the inhibition result in [8] is “Active”.
